Measurements of several laboratories.
Melanocortin receptor 3: Melanocortin receptor 3 (Mus musculus, UniProt P33033)
CHRM1: Muscarinic acetylcholine receptor M1 (CHRM1, Homo sapiens, UniProt P11229)
TLR7: Toll-like receptor 7 (TLR7, Homo sapiens, UniProt Q9NYK1)
Grm8: Metabotropic glutamate receptor 8 (Grm8, Rattus norvegicus, UniProt P70579)

CCCC[C@H](NC(=O)[C@@H](NC(=O)[C@@H](N)Cc1ccc(O)cc1)C(C)C)C(=O)NCC(=O)N[C@@H](Cc1c[nH]cn1)C(=O)N[C@@H](Cc1ccccc1)C(=O)N[C@@H](CCCN=C(N)N)C(=O)N[C@@H](Cc1c[nH]c2ccccc12)C(=O)N[C@@H](CC(=O)O)C(=O)N[C@@H](CCCN=C(N)N)C(=O)N[C@@H](Cc1ccccc1)C(=O)NCC(=O)O
EC50 (Melanocortin receptor 3; reporter gene; agonist): 0.068 µM

CCn1c(-c2nc3cc(C(=O)N4CCC[C@@H](N)C4)cc(OC)c3n2C)cc2cccnc21
EC50 (CHRM1; calcium signal; agonist): 7.94 µM

CCCCOc1nc(N)c2[nH]c(=O)n(C3CNC3)c2n1
EC50 (TLR7; reporter gene; agonist): 286 µM

N[C@@H](CCC(=O)O)C(=O)O
EC50 (Grm8; ion flux; agonist): 6.3 µM

CSCC[C@H](NC(=O)[C@@H](NC(=O)[C@@H](N)Cc1ccc(O)cc1)C(C)C)C(=O)NCC(=O)N[C@@H](Cc1c[nH]cn1)C(=O)N[C@@H](Cc1ccccc1)C(=O)N[C@@H](CCCNC(=N)N)C(=O)N[C@@H](Cc1c[nH]c2ccccc12)C(=O)O
EC50 (Melanocortin receptor 3; reporter gene; agonist): 2.8 µM

C[C@]12CCC3=C4CCC(=O)C=C4CC[C@H]3[C@@H]1CC[C@@]2(O)CC#N
EC50 (Progesterone receptor (PGR, Homo sapiens, UniProt P06401); reporter gene; agonist): 0.0036 µM

CC(=O)c1cc([N+](=O)[O-])c(Sc2cccc(Cl)c2Cl)s1
EC50 (Collagenase 3 (MMP13, Homo sapiens, UniProt P45452); enzyme activity; inhibitor): > 50 µM

CCCCOc1nc(N)c2[nH]c(=O)n(CCN3CCNCC3)c2n1
EC50 (TLR7; reporter gene; agonist): 10 µM

CCCC[C@H](NC(=O)[C@@H](NC(=O)[C@@H](N)Cc1ccc(O)cc1)C(C)C)C(=O)NCC(=O)N[C@@H](Cc1c[nH]cn1)C(=O)N[C@@H](Cc1ccccc1)C(=O)N[C@@H](CCCNC(=N)N)C(=O)N[C@H](Cc1c[nH]c2ccccc12)C(=O)N[C@@H](CC(=O)O)C(=O)N[C@@H](CCCNC(=N)N)C(=O)N[C@@H](Cc1ccccc1)C(=O)NCC(=O)O
EC50 (Melanocortin receptor 3; reporter gene; agonist): 0.04 µM

CC[C@@H]1SC2(CCN(C)CC2)NC1=O
EC50 (Muscarinic acetylcholine receptor M4 (Rattus norvegicus, UniProt P08485); calcium signal; agonist): > 50 µM

CCNC(=O)C1OC(n2cnc3c(N)nc(NN=CC4CCC=CO4)nc32)C(O)C1O (centres unmarked)
EC50 (Adenosine receptor A2b (ADORA2B, Homo sapiens, UniProt P29275); GTPγS binding; agonist; cell membranes): 31 µM

CCn1c(-c2nc3ccc(C(=O)N4CCCC(N)C4)cc3n2C)cc2ccccc21 (centres unmarked)
EC50 (CHRM1; calcium signal; agonist): 15.8 µM

COC(=O)c1ccc(-n2c(C)cc(C(=O)CSc3ccc(NC(C)=O)cc3)c2C)cc1
EC50 (Grm8; calcium signal; positive allosteric modulator): 0.851 µM

CSCC[C@H](N)C(=O)NCC(=O)N[C@@H](Cc1c[nH]cn1)C(=O)N[C@@H](Cc1ccccc1)C(=O)N[C@@H](CCCNC(=N)N)C(=O)N[C@@H](Cc1c[nH]c2ccccc12)C(=O)O
EC50 (Melanocortin receptor 3; reporter gene; agonist): 22.4 µM
